The results in this text go back to ChEMBL document CHEMBL1148746, “Functional characterization of Tet-AMPA [tetrazolyl-2-amino-3-(3-hydroxy-5-methyl- 4-isoxazolyl)propionic acid] analogues at ionotropic glutamate receptors GluR1-GluR4. The molecular basis for the functional selectivity profile of 2-Bn-Tet-AMPA” (J Med Chem, 2007).

Test [1] has as its target Glutamate receptor 4 (Rattus norvegicus) (UniProt P19493). In words: Agonist activity at GluR4 expressed in HEK293 cells relative to S-Glutamate by Fluo-4/Ca2+ assay.
In test [2] the target is Glutamate receptor 3 (Rattus norvegicus) (UniProt P19492). In words: Agonist activity at GluR3 expressed in HEK293 cells by Fluo-4/Ca2+ assay.
Test [3] shares this target. Kind of test: Agonist activity at GluR3 expressed in HEK293 cells relative to S-Glutamate by Fluo-4/Ca2+ assay.
For test [4], the target named is Glutamate receptor 4 (Rattus norvegicus) (UniProt P19493). Kind of test: Agonist activity at GluR4 expressed in HEK293 cells by Fluo-4/Ca2+ assay.
Test [5] addresses Glutamate receptor 1 (Rattus norvegicus) (UniProt P19490). Kind of test: Agonist activity at GluR1 expressed in HEK293 cells by Fluo-4/Ca2+ assay.
Test [6] shares this target. In words: Agonist activity at GluR1 expressed in HEK293 cells relative to S-Glutamate by Fluo-4/Ca2+ assay.
Test [7] addresses Glutamate receptor 2 (Rattus norvegicus) (UniProt P19491). In words: Agonist activity at GluR2Q expressed in HEK293 cells by Fluo-4/Ca2+ assay.
A short description of test [8]: Agonist activity at GluR1 M686V/I687 mutant expressed in HEK293 cells by Fluo-4/Ca2+ assay. It is filed as functional, cell-based. As to conditions: Homo sapiens. In short, it runs like this:
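Rat GluR1i mutants, cDNA sequence-verified, transiently transfected into HEK293 cells and kept 2-3 weeks under 3 mg/mL G-418 selection to make polyclonal cells. Cells were plated 16-24 h ahead, loaded with Fluo-4/AM for 1 h at 37 °C, then held in HBSS with 20 mM HEPES, 10 mM CaCl2, 2.5 mM probenecid and 100 µM CTZ, pH 7.4. Fluorescence (ex 485/em 520 nm) was read up to 60 s after agonist addition.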

For test [9], the target named is Glutamate receptor 4 (Homo sapiens) (UniProt P48058). In words: Agonist activity at GluR4 expressed in Xenopus oocyte cells relative to S-Glutamate. It is filed as functional, cell-based. In short, it runs like this: (§1)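 Rat GluR1i mutant or GluR4i cRNA expressed in Xenopus oocytes, recorded by two-electrode voltage clamp 2-3 days after injection. Low-Ca2+ Ringer's (115 mM NaCl, 0.1 mM CaCl2, pH 7.5) was used, with 30 s pretreatment and continuous application of 100 µM CTZ. Peak currents were normalized to 1000 µM glutamate + 100 µM CTZ and fitted to the Hill equation; n = 3.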

Test [10] has as its system Glutamate receptor 1 (Homo sapiens), P42261 [D417S,M704V,I705A]. Kind of test: Agonist activity at GluR1 D399S/M686V/I687A mutant expressed in Xenopus oocyte cells relative to S-Glutamate. It is filed as functional, cell-based. In short, it runs like this: as §1

Some results are limits rather than exact numbers.

Usually EC50 stands for the concentration at which the effect is half-maximal.

Chain of Glutamate receptor 4 (Rattus norvegicus) (P19493 whole entry, looked up): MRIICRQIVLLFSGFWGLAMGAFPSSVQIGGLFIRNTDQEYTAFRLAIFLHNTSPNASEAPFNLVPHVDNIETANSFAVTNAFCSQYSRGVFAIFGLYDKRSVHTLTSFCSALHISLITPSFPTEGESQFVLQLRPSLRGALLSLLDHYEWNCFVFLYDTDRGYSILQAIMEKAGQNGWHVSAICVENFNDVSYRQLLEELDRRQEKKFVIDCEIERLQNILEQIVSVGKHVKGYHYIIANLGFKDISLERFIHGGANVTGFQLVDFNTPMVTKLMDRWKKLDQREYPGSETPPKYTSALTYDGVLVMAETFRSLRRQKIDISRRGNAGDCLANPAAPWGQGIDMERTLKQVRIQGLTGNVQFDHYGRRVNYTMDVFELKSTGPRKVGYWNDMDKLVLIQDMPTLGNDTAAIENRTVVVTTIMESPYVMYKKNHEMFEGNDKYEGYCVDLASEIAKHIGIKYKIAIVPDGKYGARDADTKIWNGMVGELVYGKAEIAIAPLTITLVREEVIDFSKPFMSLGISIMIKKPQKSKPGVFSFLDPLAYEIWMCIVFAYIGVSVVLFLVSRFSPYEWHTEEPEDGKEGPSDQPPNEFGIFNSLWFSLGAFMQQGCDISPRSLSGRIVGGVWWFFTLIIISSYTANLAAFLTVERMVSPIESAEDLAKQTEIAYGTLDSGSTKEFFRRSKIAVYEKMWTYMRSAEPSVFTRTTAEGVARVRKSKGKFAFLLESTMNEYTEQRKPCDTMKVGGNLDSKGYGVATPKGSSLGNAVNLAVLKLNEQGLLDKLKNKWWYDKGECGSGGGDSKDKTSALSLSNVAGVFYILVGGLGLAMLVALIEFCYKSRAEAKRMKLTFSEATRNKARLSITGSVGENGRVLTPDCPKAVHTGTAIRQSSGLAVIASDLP
Chain of Glutamate receptor 3 (Rattus norvegicus) (P19492 whole entry, looked up): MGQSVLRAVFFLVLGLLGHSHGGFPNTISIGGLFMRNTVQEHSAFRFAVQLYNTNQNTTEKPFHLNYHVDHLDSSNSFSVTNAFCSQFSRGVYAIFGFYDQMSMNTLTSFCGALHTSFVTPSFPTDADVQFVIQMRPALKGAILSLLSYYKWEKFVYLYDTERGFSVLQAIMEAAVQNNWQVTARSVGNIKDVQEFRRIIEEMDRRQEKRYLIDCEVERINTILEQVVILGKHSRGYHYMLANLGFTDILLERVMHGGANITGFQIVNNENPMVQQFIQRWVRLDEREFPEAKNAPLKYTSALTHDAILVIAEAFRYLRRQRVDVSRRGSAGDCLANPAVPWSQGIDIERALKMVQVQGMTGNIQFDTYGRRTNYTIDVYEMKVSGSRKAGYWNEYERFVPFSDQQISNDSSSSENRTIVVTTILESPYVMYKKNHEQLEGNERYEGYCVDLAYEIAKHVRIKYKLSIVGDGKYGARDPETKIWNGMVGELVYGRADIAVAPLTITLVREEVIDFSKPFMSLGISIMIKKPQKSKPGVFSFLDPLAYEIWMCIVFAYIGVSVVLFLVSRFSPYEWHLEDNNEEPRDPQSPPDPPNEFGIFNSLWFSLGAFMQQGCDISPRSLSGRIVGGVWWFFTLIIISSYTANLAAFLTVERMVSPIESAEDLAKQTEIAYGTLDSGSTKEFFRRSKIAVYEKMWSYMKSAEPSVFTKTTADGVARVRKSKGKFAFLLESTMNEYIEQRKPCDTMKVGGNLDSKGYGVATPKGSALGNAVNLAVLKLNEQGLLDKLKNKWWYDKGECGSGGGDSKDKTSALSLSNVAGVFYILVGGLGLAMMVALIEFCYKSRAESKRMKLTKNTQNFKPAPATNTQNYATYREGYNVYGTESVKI
Chain of Glutamate receptor 2 (Rattus norvegicus) (P19491 whole entry, looked up): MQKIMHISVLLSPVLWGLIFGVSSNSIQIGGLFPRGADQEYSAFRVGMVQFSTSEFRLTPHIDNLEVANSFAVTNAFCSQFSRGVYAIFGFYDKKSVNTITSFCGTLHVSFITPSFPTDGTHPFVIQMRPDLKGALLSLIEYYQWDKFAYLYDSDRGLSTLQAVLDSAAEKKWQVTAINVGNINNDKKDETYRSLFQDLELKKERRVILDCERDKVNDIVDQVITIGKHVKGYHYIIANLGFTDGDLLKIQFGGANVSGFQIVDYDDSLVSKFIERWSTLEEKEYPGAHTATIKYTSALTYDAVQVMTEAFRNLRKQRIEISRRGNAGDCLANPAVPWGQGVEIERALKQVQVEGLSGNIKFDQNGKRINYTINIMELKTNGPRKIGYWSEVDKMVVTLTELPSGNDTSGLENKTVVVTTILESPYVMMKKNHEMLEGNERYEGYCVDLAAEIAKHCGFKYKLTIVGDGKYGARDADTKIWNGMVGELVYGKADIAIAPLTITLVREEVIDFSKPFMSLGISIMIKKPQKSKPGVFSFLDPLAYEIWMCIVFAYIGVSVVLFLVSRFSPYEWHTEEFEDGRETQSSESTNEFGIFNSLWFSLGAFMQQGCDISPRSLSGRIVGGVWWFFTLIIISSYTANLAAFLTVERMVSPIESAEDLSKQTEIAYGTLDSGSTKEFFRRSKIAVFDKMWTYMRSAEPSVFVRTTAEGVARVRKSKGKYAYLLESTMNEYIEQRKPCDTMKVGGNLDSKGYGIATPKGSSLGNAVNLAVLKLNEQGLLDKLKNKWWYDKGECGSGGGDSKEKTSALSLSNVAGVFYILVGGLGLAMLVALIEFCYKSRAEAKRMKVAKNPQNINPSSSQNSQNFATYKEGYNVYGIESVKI
Chain of Glutamate receptor 1 (Rattus norvegicus) (P19490 whole entry, looked up): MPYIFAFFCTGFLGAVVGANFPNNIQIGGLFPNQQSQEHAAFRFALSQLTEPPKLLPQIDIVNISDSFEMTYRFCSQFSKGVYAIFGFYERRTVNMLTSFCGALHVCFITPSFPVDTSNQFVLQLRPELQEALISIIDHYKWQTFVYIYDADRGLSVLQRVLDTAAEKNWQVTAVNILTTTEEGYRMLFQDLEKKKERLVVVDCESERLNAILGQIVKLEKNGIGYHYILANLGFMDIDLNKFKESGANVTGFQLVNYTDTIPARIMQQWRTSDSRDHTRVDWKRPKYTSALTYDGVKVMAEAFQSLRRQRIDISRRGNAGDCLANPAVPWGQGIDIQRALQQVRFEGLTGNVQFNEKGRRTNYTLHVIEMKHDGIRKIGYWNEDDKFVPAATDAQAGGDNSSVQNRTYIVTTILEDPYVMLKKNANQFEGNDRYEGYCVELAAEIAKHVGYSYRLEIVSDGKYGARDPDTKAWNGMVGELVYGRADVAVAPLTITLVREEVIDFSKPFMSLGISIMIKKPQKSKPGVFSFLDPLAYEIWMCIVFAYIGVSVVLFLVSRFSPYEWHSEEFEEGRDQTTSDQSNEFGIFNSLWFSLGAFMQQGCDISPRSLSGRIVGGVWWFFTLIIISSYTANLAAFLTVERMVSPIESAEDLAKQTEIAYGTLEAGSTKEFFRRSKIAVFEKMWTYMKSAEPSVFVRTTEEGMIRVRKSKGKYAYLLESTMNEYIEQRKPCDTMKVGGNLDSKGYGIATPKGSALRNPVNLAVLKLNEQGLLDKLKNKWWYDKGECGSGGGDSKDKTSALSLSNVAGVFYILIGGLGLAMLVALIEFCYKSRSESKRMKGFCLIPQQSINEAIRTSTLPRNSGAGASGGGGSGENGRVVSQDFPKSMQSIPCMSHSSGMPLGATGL
Chain of Glutamate receptor 1 (Homo sapiens), P42261 [D417S,M704V,I705A] (P42261 whole entry D417S/M704V/I705A): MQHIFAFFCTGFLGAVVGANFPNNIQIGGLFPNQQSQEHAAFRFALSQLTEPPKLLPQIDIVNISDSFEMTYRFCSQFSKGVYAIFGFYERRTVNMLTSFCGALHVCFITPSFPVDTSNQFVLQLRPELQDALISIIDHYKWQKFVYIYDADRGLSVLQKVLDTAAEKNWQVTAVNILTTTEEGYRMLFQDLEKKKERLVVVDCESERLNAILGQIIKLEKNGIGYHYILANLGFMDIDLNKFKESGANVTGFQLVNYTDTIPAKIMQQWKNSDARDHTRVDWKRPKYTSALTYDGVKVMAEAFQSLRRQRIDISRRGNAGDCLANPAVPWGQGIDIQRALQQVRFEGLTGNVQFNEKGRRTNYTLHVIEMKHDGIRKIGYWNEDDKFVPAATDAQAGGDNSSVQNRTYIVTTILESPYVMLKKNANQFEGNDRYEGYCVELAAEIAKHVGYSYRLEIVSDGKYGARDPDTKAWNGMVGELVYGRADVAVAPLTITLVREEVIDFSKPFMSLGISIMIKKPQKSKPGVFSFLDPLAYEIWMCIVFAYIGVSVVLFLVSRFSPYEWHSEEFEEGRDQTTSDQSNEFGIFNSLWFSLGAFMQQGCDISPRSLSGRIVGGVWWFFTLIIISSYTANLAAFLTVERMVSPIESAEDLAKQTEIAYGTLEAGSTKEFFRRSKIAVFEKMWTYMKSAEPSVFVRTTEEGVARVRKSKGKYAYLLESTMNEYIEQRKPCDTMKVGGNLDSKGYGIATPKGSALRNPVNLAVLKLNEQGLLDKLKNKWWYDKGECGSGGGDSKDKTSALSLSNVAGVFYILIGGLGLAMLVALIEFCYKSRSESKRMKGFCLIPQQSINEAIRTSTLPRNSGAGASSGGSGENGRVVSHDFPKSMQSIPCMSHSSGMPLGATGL

In the case of `CC(C)n1nnc(-c2onc(O)c2CC(N)C(=O)O)n1` (racemic), the RUmax in [1] turned out to be 83%; in test [3], 73%; in test [6], 73%. The EC50 in test [2] (read-out: EC50) was found to be 700 µM; in test [4] (read-out: EC50), 160 µM; in [5], 550 µM; in test [7], 1000 µM.
For `Cn1nnnc1-c1onc(O)c1CC(N)C(=O)O` (racemic), the RUmax worked out at 79% in test [1] and 22% in [3]. Moreover, the EC50 in test [2] (read-out: EC50) was more than 3000 µM; in test [4] (read-out: EC50) it was 3000 µM; in [5] it was more than 3000 µM; in test [7], more than 3000 µM.
As to `CCn1nnc(-c2o[nH]c(=O)c2CC(N)C(=O)O)n1` (racemic), the EC50 in test [2] (read-out: EC50) is 18 µM; in test [2] (read-out: Log EC50 (converted)) it was 15.8 µM; in test [4] (read-out: EC50), 4 µM; in test [5], 42 µM; in test [7] it was 52 µM.
As for `CCCn1nnc(-c2onc(O)c2CC(N)C(=O)O)n1` (racemic), the RUmax in test [1] was 97%; in test [3] it was 85%; in test [6], 82%. Further, the EC50 was 450 µM in test [2] (read-out: EC50); 398 µM in test [2] (read-out: Log EC50 (converted)); 79 µM in test [4] (read-out: EC50); 63.1 µM in test [4] (read-out: Log EC50 (converted)); 480 µM in test [5]; 830 µM in test [7].
As for `NC(Cc1c(O)noc1-c1nnn(Cc2ccccc2)n1)C(=O)O` (racemic), the EC50 in test [8] (read-out: EC50) turned out to be 500 µM. Besides, the RUmax in test [9] is 63%; in test [10] it was 60%.
With `CCn1nnc(-c2onc(O)c2CC(N)C(=O)O)n1` (racemic), the RUmax is 94% in test [1], 95% in test [3] and 83% in [6].
Consider `N[C@@H](CCC(=O)O)C(=O)O` [GLUTAMIC ACID], for which the EC50 was 76 µM in test [8] (read-out: EC50) and 79.4 µM in [8] (read-out: Log EC50 (converted)).
